Assay results as given in paper PMC6025808 (Journal of fluorescence, 2017).
Where a chain is given by its changes, count along the chain named. Read-outs that look alike come from different tables or passages of the source.

What was measured:
[1] = molecular target: T1, GK-WT (recombinant wild type human β-cell glucokinase) (Homo sapiens, UniProt P35557); experiment: D-glucose binding to GK-WT by tryptophan fluorescence titration
T1 sequence (P35557 1-465): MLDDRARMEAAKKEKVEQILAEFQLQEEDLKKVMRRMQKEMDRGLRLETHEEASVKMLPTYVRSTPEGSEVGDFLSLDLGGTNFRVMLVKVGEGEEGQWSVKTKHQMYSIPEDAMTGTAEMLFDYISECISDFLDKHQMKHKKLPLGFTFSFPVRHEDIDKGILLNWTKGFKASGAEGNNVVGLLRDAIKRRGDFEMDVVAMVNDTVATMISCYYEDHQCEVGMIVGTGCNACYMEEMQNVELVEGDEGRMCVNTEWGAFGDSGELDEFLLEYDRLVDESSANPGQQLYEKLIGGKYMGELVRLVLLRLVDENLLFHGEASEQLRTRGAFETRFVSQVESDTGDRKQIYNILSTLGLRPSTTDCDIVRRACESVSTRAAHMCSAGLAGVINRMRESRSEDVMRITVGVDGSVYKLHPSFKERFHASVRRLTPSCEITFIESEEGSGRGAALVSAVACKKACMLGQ
In short: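 Recombinant human wild-type β-cell glucokinase was titrated with D-glucose in K-phosphate buffer, pH 7.2, with or without cosolvent, and read by Trp fluorescence at 20 °C (excitation 295 nm, emission 300–500 nm). Fluorescence was fitted to F = F0 + (Fsat − F0)[glucose]/([glucose] + Kd) to give Kd and F/F0, the intensity at glucose saturation over the intensity without glucose.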

GK-WT = experiment: Change of tryptophan fluorescence yield of GK-WT on adding glucose or glycerol; type: binding, human
GK-W167 (W99R/W257F) = molecular target: T2, GK-W167 (W99R/W257F) (Homo sapiens, UniProt P35557, W257F/W99R); experiment: Change of tryptophan fluorescence yield of GK-W167 on adding glucose or glycerol; type: binding
T2 sequence (P35557 1-465 W99R/W257F): T1 sequence (P35557 1-465) with W99R, W257F
In short: (§1)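 Recombinant human β-cell glucokinase single-Trp variant, made as a GST fusion in E. coli, cleaved with factor Xa, and repurified. Buffer was 20 mM K phosphate, 50 mM KCl, 1 mM EDTA, 1 mM DTT, pH 7.2, with or without 100 mM D-glucose or 95% glycerol (v/v). Excitation 295 nm, emission 300–500 nm, 20 °C. Quantum yield was measured against NATA (φ 0.14) in water at A < 0.05, with refractive-index correction. The ratio is with/without additive.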

GK-W99 (W167F/W257F) = molecular target: T3, GK-W99 (W167F/W257F) (Homo sapiens, UniProt P35557, W167F/W257F); experiment: Change of tryptophan fluorescence yield of GK-W99 on adding glucose or glycerol; type: binding; conditions: GK-W99, 95% glycerol/buffer (v/v)
T3 sequence (P35557 1-465 W167F/W257F): T1 sequence (P35557 1-465) with W167F, W257F
In short: as §1

GK-W257 (W99R/W167F) = molecular target: T4, GK-W257 (W99R/W167F) (Homo sapiens, UniProt P35557, W167F/W99R); experiment: Change of tryptophan fluorescence yield of GK-W257 on adding glucose or glycerol; type: binding; conditions: GK-W257, 95% glycerol/buffer (v/v)
T4 sequence (P35557 1-465 W99R/W167F): T1 sequence (P35557 1-465) with W99R, W167F
In short: as §1

[2] = molecular target: T5, GK-W65 (W99R/W167F/W257F/T65W) (Homo sapiens, UniProt P35557, T65W/W167F/W257F/W99R); experiment: Change of tryptophan fluorescence yield of GK-W65 on adding glucose or glycerol; type: binding; conditions: GK-W65, 95% glycerol/buffer (v/v)
T5 sequence (P35557 1-465 T65W/W99R/W167F/W257F): T1 sequence (P35557 1-465) with T65W, W99R, W167F, W257F
In short: as §1

Structure (SMILES)	F/F0 upon D-glucose binding ([1]; 1 M sucrose)	F/F0 upon D-glucose binding ([1]; 1 M trehalose)	F/F0 upon D-glucose binding ([1]; 2 M L-glucose)	F/F0 upon D-glucose binding ([1]; 20% glycerol)	Kd ([1]; D-glucose binding KD, 1 M sucrose) [µM]	Kd ([1]; D-glucose binding KD, 1 M trehalose) [µM]	Kd ([1]; D-glucose binding KD, 2 M L-glucose) [µM]	Kd ([1]; read-out: D-glucose binding KD, PO4 buffer pH 7.2, 20 °C) [µM]	(Φf)/Φ0 observed, fluorescence quantum yield with/without (times) (GK-WT; 100 mM D-glucose in buffer, listed as Glucose)	(Φf)/Φ0 observed, fluorescence quantum yield with/without (times) (GK-WT; 100 mM D-glucose in buffer, listed as glucose)	(Φf)/Φ0 observed, fluorescence quantum yield with/without (times) (GK-W167 (W99R/W257F); GK-W167, 100 mM D-glucose in buffer, listed as Glucose)	(Φf)/Φ0 observed, fluorescence quantum yield with/without (times) (GK-W167 (W99R/W257F); GK-W167, 100 mM D-glucose in buffer, listed as glucose)	(Φf)/Φ0 observed, fluorescence quantum yield with/without (times) (GK-WT; 95% glycerol/buffer (v/v))	(Φf)/Φ0 observed, fluorescence quantum yield with/without (times) (GK-W99 (W167F/W257F))	(Φf)/Φ0 observed, fluorescence quantum yield with/without (times) (GK-W99 (W167F/W257F); listed as Glycerol)	(Φf)/Φ0 observed, fluorescence quantum yield with/without (times) (GK-W167 (W99R/W257F); GK-W167, 95% glycerol/buffer (v/v))	(Φf)/Φ0 observed, fluorescence quantum yield with/without (times) (GK-W257 (W99R/W167F))	(Φf)/Φ0 observed, fluorescence quantum yield with/without (times) [2]
OC[C@H]1OC(O)[C@H](O)[C@@H](O)[C@@H]1O (stereo partly drawn) [D-glucose]	1.74	1.71	1.63	1.74	3570	1750	1120	7390	2.0	~2	1.8	about 1.8						
OCC(O)CO [glycerol]													2.6	over 4.6	4.6	~2.3	1.3	1.1
